Data reported in ChEMBL document CHEMBL1142313, “Parallel synthesis of a series of potentially brain penetrant aminoalkyl benzoimidazoles” (Bioorg Med Chem, 2008).
Active and inactive are the calls of the source. The calls are words filed in the database; no cut-off is given here.

Legend:
Assay type in all cases: functional, cell-based
[1] = biological target: Neuronal acetylcholine receptor subunit alpha-7 (Rattus norvegicus) (UniProt Q05941); experiment: Agonist activity at rat alpha-7 nAChR expressed in GH4C1-F7 cells assessed as effect on calcium influx at 5 uM by FLIPR relative to nicotine
Method in brief: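 GH4C1-F7 cells stably expressing rat alpha7 nAChR were seeded at 100,000/well on poly-D-lysine plates and loaded with Fluo-4 (with pluronic acid and probenecid) for 30 min at 37 °C.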

[2] = biological target: Neuronal acetylcholine receptor subunit alpha-7 (Rattus norvegicus, UniProt Q05941); experiment: Agonist activity at rat alpha-7 nAChR expressed in GH4C1-F7 cells assessed as effect on calcium influx by FLIPR
[3] = biological target: Neuronal acetylcholine receptor subunit alpha-7 (Rattus norvegicus) (UniProt Q05941); experiment: Reversal of agonist activity at rat alpha-7 nAChR expressed in GH4C1-F7 cells assessed as effect on calcium influx at 10 uM in presence of methyllycaconitine by FLIPR
Method in brief: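 GH4C1-F7 rat alpha7-nAChR cells loaded with Fluo-4/probenecid at 37 °C for 30 min, then washed in HBSS-20 mM Hepes with 2.5 mM probenecid, with or without MLA 1 µM. Compound added and Ca2+ fluorescence read by FLIPR, every second for 1 min then every 30 s for 10 min. Peak height taken as max-min. A signal lost in the presence of MLA marks alpha7 selectivity.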

Sequence of Neuronal acetylcholine receptor subunit alpha-7 (Q05941 whole entry): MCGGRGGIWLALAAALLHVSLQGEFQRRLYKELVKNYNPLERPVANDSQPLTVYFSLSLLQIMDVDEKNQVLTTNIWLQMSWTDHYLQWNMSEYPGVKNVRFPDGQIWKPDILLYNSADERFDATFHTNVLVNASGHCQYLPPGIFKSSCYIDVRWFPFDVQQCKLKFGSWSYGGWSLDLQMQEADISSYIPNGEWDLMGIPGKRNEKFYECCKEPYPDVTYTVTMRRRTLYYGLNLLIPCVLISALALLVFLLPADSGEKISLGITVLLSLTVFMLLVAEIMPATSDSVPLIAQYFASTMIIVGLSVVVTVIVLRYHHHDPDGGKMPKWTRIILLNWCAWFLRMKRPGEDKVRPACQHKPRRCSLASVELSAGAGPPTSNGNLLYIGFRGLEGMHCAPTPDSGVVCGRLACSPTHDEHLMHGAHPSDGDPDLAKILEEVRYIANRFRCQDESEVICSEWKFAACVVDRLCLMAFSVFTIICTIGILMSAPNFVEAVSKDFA
Sequence of Neuronal acetylcholine receptor subunit alpha-7 (Rattus norvegicus) (Q05941 whole entry): as above

Activity [1]	SMILES	EC50 [2]	Activity [3]
> 20%	CN1CCN(CCCn2c(COc3cccc(Cl)c3)nc3ccccc32)CC1	10000 nM	–
> 20%	Cc1ccc2nc(Cc3ccc(Br)cc3)n(CCCN(C)C)c2c1	1700 nM	Active
–	O=C(Nc1ccccc1F)OC1CN2CCC1CC2 (stereo unspecified)	600 nM	–
–	CN1[C@@H]2CC[C@H]1C[C@H](NC(=O)Nc1ccc(Br)cc1)C2	200 nM	–
> 20%	CN(C)CCCn1c(COc2ccccc2)nc2ccccc21	2600 nM	Active

SMILES	Activity [1]	EC50 [2]	Activity [3]
CN(C)CCCn1c(Cc2ccc(Br)cc2)nc2ccccc21	> 20%	2600 nM	Active
CN1CCCC1CCn1c(Cc2ccc(Br)cc2)nc2ccccc21 (stereo unspecified)	> 20%	2700 nM	Active
